Experimental data as given in ChEMBL document CHEMBL3352164, “Discovery of N-(2,4-di-tert-butyl-5-hydroxyphenyl)-4-oxo-1,4-dihydroquinoline-3-carboxamide (VX-770, ivacaftor), a potent and orally bioavailable CFTR potentiator” (J Med Chem, 2014).

Legend:
[1] = test system: Cystic fibrosis transmembrane conductance regulator (Homo sapiens), P13569 [F508del]; assay: Potentiation of human CFTR F508del mutant expressed in mouse NIH-3T3 cells at 30 uM after 30 mins by fluorescent voltage sensing optical assay relative to VRT-532; type: cell-based; conditions: NIH3T3
Chain of Cystic fibrosis transmembrane conductance regulator (Homo sapiens), P13569 [F508del] (P13569 as listed by the source): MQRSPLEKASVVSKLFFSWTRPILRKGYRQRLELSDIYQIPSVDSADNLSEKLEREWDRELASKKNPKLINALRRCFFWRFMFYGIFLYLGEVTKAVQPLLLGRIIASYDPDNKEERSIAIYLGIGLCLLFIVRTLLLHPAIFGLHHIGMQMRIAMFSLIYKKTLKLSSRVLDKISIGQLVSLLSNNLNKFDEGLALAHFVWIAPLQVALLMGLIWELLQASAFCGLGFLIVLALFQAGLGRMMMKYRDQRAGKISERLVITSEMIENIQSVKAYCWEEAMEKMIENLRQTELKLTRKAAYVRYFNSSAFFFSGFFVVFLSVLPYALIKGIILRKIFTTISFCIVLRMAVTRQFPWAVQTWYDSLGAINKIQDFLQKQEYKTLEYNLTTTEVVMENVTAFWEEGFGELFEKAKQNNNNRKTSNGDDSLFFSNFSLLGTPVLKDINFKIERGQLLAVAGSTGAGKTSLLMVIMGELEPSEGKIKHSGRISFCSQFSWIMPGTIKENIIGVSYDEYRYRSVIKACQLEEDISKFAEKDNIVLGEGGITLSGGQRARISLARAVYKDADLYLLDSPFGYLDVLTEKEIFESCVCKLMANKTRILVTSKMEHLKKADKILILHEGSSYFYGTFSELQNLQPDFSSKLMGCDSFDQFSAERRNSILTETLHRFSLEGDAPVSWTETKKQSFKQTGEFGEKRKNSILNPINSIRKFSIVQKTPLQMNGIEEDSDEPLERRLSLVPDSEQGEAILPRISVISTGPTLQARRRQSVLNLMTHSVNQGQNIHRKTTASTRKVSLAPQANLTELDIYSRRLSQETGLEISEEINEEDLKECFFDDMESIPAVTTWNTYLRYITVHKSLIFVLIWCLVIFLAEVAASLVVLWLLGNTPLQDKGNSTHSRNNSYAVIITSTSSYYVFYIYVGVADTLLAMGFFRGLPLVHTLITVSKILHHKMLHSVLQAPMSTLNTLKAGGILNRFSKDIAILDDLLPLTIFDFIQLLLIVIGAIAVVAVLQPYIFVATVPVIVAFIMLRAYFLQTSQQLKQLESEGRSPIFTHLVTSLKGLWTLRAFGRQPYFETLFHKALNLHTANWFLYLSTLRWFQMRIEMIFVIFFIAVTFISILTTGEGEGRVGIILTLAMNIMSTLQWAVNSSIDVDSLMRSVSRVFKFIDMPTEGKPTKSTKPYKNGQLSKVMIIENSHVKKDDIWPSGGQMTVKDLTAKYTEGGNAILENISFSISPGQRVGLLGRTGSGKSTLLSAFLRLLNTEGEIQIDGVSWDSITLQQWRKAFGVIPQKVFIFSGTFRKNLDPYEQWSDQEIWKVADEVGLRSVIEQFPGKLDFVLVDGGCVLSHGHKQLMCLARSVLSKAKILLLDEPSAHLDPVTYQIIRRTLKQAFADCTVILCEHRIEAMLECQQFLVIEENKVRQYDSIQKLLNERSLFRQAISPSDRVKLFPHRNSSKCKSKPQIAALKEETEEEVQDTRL
Procedure, shortened: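 Same F508del-CFTR NIH-3T3 membrane-potential assay: 27 °C correction for 16–24 h, dye plus compound for 30 min at room temperature, then forskolin in Cl−-free bath. Compounds below 50% activity at 30 μM were not titrated. Their response at 30 μM is given as % of VRT-532.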

[2] = target: Cystic fibrosis transmembrane conductance regulator (Homo sapiens, UniProt P13569, F508DEL); assay: Potentiation of human CFTR F508del mutant expressed in mouse NIH-3T3 cells after 30 mins by fluorescent voltage sensing optical assay; type: cell-based, NIH3T3
Chain of Cystic fibrosis transmembrane conductance regulator (P13569 as listed by the source): as above
Procedure, shortened: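 NIH-3T3 fibroblasts stably expressing human F508del-CFTR were held 16–24 h at 27 °C to correct misfolding. Cells were washed in NaCl/HEPES bath, pH 7.4, then loaded with voltage-sensing dyes plus compound for 30 min at room temperature. Cl−-free bath with forskolin was added once, and membrane potential change was read by fluorescence. EC50 is mean ± SD of at least three determinations.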

[3] = Half life in Sprague-Dawley rat at 2.49 mg/kg, iv; type: ADME, organism-based; design: dose 2.49 mg/kg, route intravenous; conditions: in vivo
Procedure, shortened: (§1)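 Animals (n = 3/group; male mouse, Sprague-Dawley rat, beagle dog, cynomolgus monkey) got a single iv dose in dimethyl isosorbide/ethanol/PEG400/D5W (10%/15%/35%/40%) at 1 mL/kg. Heparinized blood was drawn via an indwelling carotid cannula from predose to 48 h. Plasma was assayed by LC/MS/MS (LLOQ 1 ng/mL, linear 1–2500 ng/mL). Parameters came from noncompartmental analysis of mean profiles using measured doses.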

[4] = Volume of distribution at steady state in Sprague-Dawley rat at 2.49 mg/kg, iv; type: ADME, organism-based; design: dose 2.49 mg/kg, route intravenous; conditions: in vivo, read-out: Vdss; procedure, shortened: as §1
[5] = Clearance in Sprague-Dawley rat at 2.49 mg/kg, iv; type: ADME, organism-based; design: dose 2.49 mg/kg, route intravenous; conditions: in vivo; procedure, shortened: as §1
[6] = AUC (0 to infinity) in Sprague-Dawley rat at 2.49 mg/kg, iv; type: ADME, organism-based; design: time infinity, dose 2.49 mg/kg, route intravenous; conditions: plasma
Procedure, shortened: (§2)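 Male Sprague−Dawley rats, n = 3/group, single iv dose in dimethyl isosorbide/ethanol/PEG400/D5W (10%/15%/35%/40%) at 1 mL/kg. Carotid cannula blood at predose, 5, 15, 30, 45 min and 1, 2, 4, 6, 8, 12, 24, 36, 48 h. Plasma levels by LC/MS/MS (LLOQ 1 ng/mL, linear 1–2500 ng/mL). Noncompartmental analysis of mean profiles using measured doses.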

[7] = Half life in Sprague-Dawley rat at 1.29 mg/kg, iv; type: ADME, organism-based; design: dose 1.29 mg/kg, route intravenous; conditions: in vivo; procedure, shortened: as §1
[8] = Volume of distribution at steady state in Sprague-Dawley rat at 1.29 mg/kg, iv; type: ADME, organism-based; design: dose 1.29 mg/kg, route intravenous; conditions: in vivo, read-out: Vdss; procedure, shortened: as §1
[9] = AUC (0 to infinity) in Sprague-Dawley rat at 1.29 mg/kg, iv; type: ADME, organism-based; design: dose 1.29 mg/kg, route intravenous, time infinity; conditions: plasma; procedure, shortened: as §2
[10] = Clearance in Sprague-Dawley rat at 1.29 mg/kg, iv; type: ADME, organism-based; design: dose 1.29 mg/kg, route intravenous; conditions: in vivo; procedure, shortened: as §1
[11] = Clearance in Sprague-Dawley rat at 2.45 mg/kg, iv; type: ADME, organism-based; design: dose 2.45 mg/kg, route intravenous; conditions: in vivo; procedure, shortened: as §1
[12] = Volume of distribution at steady state in Sprague-Dawley rat at 2.45 mg/kg, iv; type: ADME, organism-based; design: dose 2.45 mg/kg, route intravenous; conditions: in vivo, read-out: Vdss; procedure, shortened: as §1
[13] = AUC (0 to infinity) in Sprague-Dawley rat at 2.45 mg/kg, iv; type: ADME, organism-based; design: time infinity, dose 2.45 mg/kg, route intravenous; conditions: plasma; procedure, shortened: as §2
[14] = Half life in Sprague-Dawley rat at 2.45 mg/kg, iv; type: ADME, organism-based; design: dose 2.45 mg/kg, route intravenous; conditions: in vivo; procedure, shortened: as §1

| Activity [1] [%] | EC50 [2] [nM] | SMILES | other results |
| --- | --- | --- | --- |
| 20 |  | CC(C)(C)c1ccc(NC(=O)c2c[nH]c3ccccc3c2=O)cc1CN |  |
| 10 |  | O=C(c1cnc2ccccn2c1=O)N(Cc1ccccc1)Cc1ccccc1 |  |
|  | 2100 | O=C(c1c[nH]c2ccccc2c1=O)N(Cc1ccccc1)Cc1ccccc1 |  |
|  | 100 | CCc1c[nH]c2cc(NC(=O)c3c[nH]c4ccccc4c3=O)ccc12 |  |
|  | 11 | CC(C)(C)c1cc2cc[nH]c2cc1NC(=O)c1c[nH]c2ccccc2c1=O | half-life [3]: 2.9 h; Vd [4]: 3.3 L/kg; clearance [5]: 15.8 mL/min/kg; AUC(0-inf) [6]: 2640 ng·h/mL |
| 37 |  | Cn1cc(C(=O)N(Cc2ccccc2)Cc2ccccc2)c(=O)c2ccccc21 |  |
| 8 |  | O=C(Nc1cnc2ccccc2c1O)c1ccc2cc[nH]c2c1 |  |
|  | 3500 | COC(=O)Nc1cc(NC(=O)c2c[nH]c3ccccc3c2=O)ccc1C(C)(C)C |  |
|  | 400 | CCCc1ccc(NC(=O)c2c[nH]c3ccccc3c2=O)cc1N |  |
| 24 |  | CC(=O)Nc1cc(NC(=O)c2c[nH]c3ccccc3c2=O)ccc1C(C)(C)C |  |
|  | 5100 | CC(C)(C)c1ccc(NC(=O)c2c[nH]c3ccccc3c2=O)cc1S(N)(=O)=O |  |
|  | 3 | CC(C)(C)c1ccc(NC(=O)c2c[nH]c3ccccc3c2=O)cc1O | half-life [7]: 0.7 h; Vd [8]: 2.9 L/kg; AUC(0-inf) [9]: 260 ng·h/mL; clearance [10]: 85.6 mL/min/kg |
| 21 |  | O=C1Cc2ccc(NC(=O)c3c[nH]c4ccccc4c3=O)cc2N1 |  |
| 1 |  | O=c1c(S(=O)(=O)Nc2ccc3cc[nH]c3c2)c[nH]c2ccccc12 |  |
|  | 8500 | N#CCc1ccccc1NC(=O)c1c[nH]c2ccccc2c1=O |  |
|  | 6000 | Cc1ccc(NC(=O)c2c[nH]c3ccccc3c2=O)cc1N |  |
| 12 |  | O=C(Nc1ccc2nc[nH]c2c1)c1c[nH]c2ccccc2c1=O |  |
|  | 100 | CC(C)(C)c1ccc(NC(=O)c2c[nH]c3ccccc3c2=O)cc1CO |  |
|  | 200 | CC(C)c1ccccc1NC(=O)c1c[nH]c2ccccc2c1=O |  |
|  | 9 | CC(C)(C)c1c[nH]c2cc(NC(=O)c3c[nH]c4ccccc4c3=O)ccc12 | clearance [11]: 60.7 mL/min/kg; Vd [12]: 4.4 L/kg; AUC(0-inf) [13]: 700 ng·h/mL; half-life [14]: 1.3 h |
|  | 100 | CC(C)(C)c1ccc(NC(=O)c2c[nH]c3ccccc3c2=O)cc1F |  |
|  | 3500 | O=C(c1ccc2ccccc2c1O)N(Cc1ccccc1)Cc1ccccc1 |  |
| 1 |  | O=c1c(CNc2ccc3cc[nH]c3c2)c[nH]c2ccccc12 |  |
|  | 3 | CC(C)(C)c1cc(C(F)(F)F)c(NC(=O)c2c[nH]c3ccccc3c2=O)cc1O |  |
